# Experimental data taken from ChEMBL document CHEMBL1142328, “Imidazolidines as new anti-Trypanosoma cruzi agents: biological evaluation and structure-activity relationships” (Bioorg Med Chem, 2008).
# The source made the active and inactive calls. The calls are words filed in the database; no cut-off is given here.
# Columns and labels:
# Trypanosoma cruzi [1] = experiment: Growth inhibition of Trypanosoma cruzi epimastigotes Tulahuen 2 at 25 uM; assay type: functional; conditions: for inhibition of growth at 25 µM: read-out: GI
# Method in brief: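 Epimastigotes in BHI-Tryptose + 5% FBS at 28 °C, inoculated at 1×10^6 cells/mL from 10-day stationary culture. Drug tested at 25 μM from DMSO stock (final DMSO ≤0.4%; 0.4% DMSO control). Inhibition % = {1 − [(Ap − A0p)/(Ac − A0c)]}×100 using A600 at day 0 and day 5. Means of three experiments.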
# Trypanosoma cruzi [2] = experiment: Growth inhibition of Trypanosoma cruzi epimastigotes Tulahuen 2; assay type: functional, organism-based
# Method in brief: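 Epimastigotes grown axenically at 28 °C in BHI-Tryptose with 5% FBS. Stationary-phase (10-day) cells inoculated at 1×10^6 cells/mL into medium with drug (DMSO stock, final DMSO ≤0.4%; 0.4% DMSO control). Growth followed by A600 daily. IC50 = concentration reducing the day-5 absorbance ratio vs control to 50%, over increasing concentrations. Means of three experiments.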
# Trypanosoma cruzi [3] = experiment: Increase in lactose metabolite excretion in cell free medium of Trypanosoma cruzi Y relative to control; assay type: functional, organism-based; conditions: in the assay text read “lactate” for “lactose”
# Method in brief: (§1)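 Parasites treated with compound for 2 days. 5 mL of culture centrifuged at 1500g, 10 min, 4 °C. Parasite-free supernatant stored at −20 °C, then analysed by 1H NMR. Metabolite signals confirmed by spiking and by a 4 µg/mL standard in phosphate buffer pH 7.4. Increase expressed as % relative to untreated cells.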
# Trypanosoma cruzi [4] = experiment: Increase in alanine metabolite excretion in cell free medium of Trypanosoma cruzi Y relative to control; assay type: functional, organism-based; method in brief: as §1
# Trypanosoma cruzi [5] = experiment: Increase in acetate metabolite excretion in cell free medium of Trypanosoma cruzi Y relative to control; assay type: functional, organism-based; method in brief: as §1
# Trypanosoma cruzi [6] = experiment: Increase in glycine metabolite excretion in cell free medium of Trypanosoma cruzi Y relative to control; assay type: functional, organism-based; method in brief: as §1
Compound,IC50 (Trypanosoma cruzi [2]) [µM],inhibition of growth at 25 µM (Trypanosoma cruzi [1]) [%],also measured
Clc1cccc(CN2CCN(Cc3cccc(Cl)c3)C2)c1,9.7,100,–
CC1N(c2ccccc2)CCN1c1ccccc1,–,12.4,–
Clc1ccc(N2CCN(Cc3ccccc3)C2c2ccccc2)cc1 (stereo unspecified),–,70.4,–
Brc1cccc(N2CCN(CN3CCN(c4cccc(Br)c4)C3)C2)c1,–,10.8,–
Cc1ccc(N2CCN(CN3CCN(c4ccc(C)cc4)C3)C2)cc1,–,0,–
Cc1ccc(N2CCN(Cc3ccccc3)C2)cc1,–,44.2,–
O=[N+]([O-])c1ccc(N2CCN(CN3CCN(c4ccc([N+](=O)[O-])cc4)C3)C2)cc1,–,0,–
Clc1ccc(N2CCN(Cc3ccccc3)C2)cc1,–,64.7,–
Clc1ccc(N2CCN(CN3CCN(c4ccc(Cl)cc4)C3)C2)cc1,–,0,–
c1ccc(CN2CCN(Cc3ccccc3)C2c2ccccc2)cc1,–,63,–
c1ccc(CN2CCN(c3ccccc3)C2c2ccccc2)cc1 (stereo unspecified),–,45.1,–
c1ccc(N2CCN(c3ccccc3)C2)cc1,–,12.3,–
COc1ccc(CN2CCN(Cc3ccc(OC)cc3)C2C)cc1,37,40,–
Clc1ccc(CN2CCN(Cc3ccc(Cl)c(Cl)c3)C2c2ccc(Cl)c(Cl)c2)cc1Cl,–,30,–
Oc1ccccc1CNCCNCc1ccccc1O,–,–,Activity (Trypanosoma cruzi [1]): inactive
Brc1ccc(N2CCN(CN3CCN(c4ccc(Br)cc4)C3)C2)cc1,–,0,–
Cc1ccc(N2CCN(C)C2c2ccccc2)cc1 (stereo unspecified),–,8.9,–
COc1ccc(N2CCN(CN3CCN(c4ccc(OC)cc4)C3)C2)cc1,–,0,–
c1ccc(N2CCN(CN3CCN(c4ccccc4)C3)C2)cc1,–,0,–
Clc1cccc(N2CCN(CN3CCN(c4cccc(Cl)c4)C3)C2)c1,–,8,–
Clc1ccc(CN2CCN(Cc3ccc(Cl)c(Cl)c3)C2c2ccco2)cc1Cl,4.1,93.9,Activity (Trypanosoma cruzi [3]): 10%; Activity (Trypanosoma cruzi [4]): 30%; Activity (Trypanosoma cruzi [5]): 10%; Activity (Trypanosoma cruzi [6]): 15%
Clc1ccc(CNCCNCc2ccc(Cl)cc2)cc1,2,–,–
Cc1ccc(N2CCN(Cc3ccccc3)C2c2ccccc2)cc1 (stereo unspecified),–,46,–
CC1CS(=O)(=O)CCN1/N=C/c1ccc([N+](=O)[O-])o1 (stereo unspecified) [NIFURTIMOX],–,100,–
c1ccc(C2N(c3ccccc3)CCN2c2ccccc2)cc1,–,39.6,–
Clc1ccc(CN2CCN(Cc3ccc(Cl)c(Cl)c3)C2)cc1Cl,15.1,100,–
c1ccc(CN2CCN(c3ccccc3)C2)cc1,–,17.2,–
COc1ccc(CNCCNCc2ccc(OC)cc2)cc1,16.2,–,–
Oc1ccccc1CN1CCN(Cc2ccccc2O)C1c1ccccc1,–,4.8,–
CN1CCN(c2ccccc2)C1c1ccccc1 (stereo unspecified),–,0,–

# The next lines start with results.
IC50 (Trypanosoma cruzi [2]) [µM],Compound,inhibition of growth at 25 µM (Trypanosoma cruzi [1]) [%],also measured
4.7,Clc1ccc(CN2CCN(Cc3ccc(Cl)cc3)C2c2cccc(Cl)c2)cc1,100,–
5,COc1ccc(C2N(Cc3ccc(Cl)cc3)CCN2Cc2ccc(Cl)cc2)cc1,100,–
12.5,Cc1ccc(CN2CCN(Cc3ccc(C)cc3)C2c2ccccc2)cc1,100,–
9,Clc1ccc(CN2CCN(Cc3ccc(Cl)cc3)C2c2ccc(Cl)c(Cl)c2)cc1,92,–
14.7,Clc1cccc(CN2CCN(Cc3cccc(Cl)c3)C2c2ccccc2)c1,100,–
16.5,COc1ccc(CN2CCN(Cc3ccc(OC)cc3)C2c2ccc([N+](=O)[O-])cc2)cc1,83,–
6.4,Clc1ccc(CN2CCN(Cc3ccc(Cl)c(Cl)c3)C2c2ccccc2)cc1Cl,100,–
10.2,Clc1ccc(CN2CCN(Cc3ccc(Cl)cc3)C2/C=C/c2ccccc2)cc1,100,–
4.6,Oc1cccc(C2N(Cc3ccc(Cl)cc3)CCN2Cc2ccc(Cl)cc2)c1,97.4,Activity (Trypanosoma cruzi [3]): 30%; Activity (Trypanosoma cruzi [4]): 40%; Activity (Trypanosoma cruzi [5]): 60%; Activity (Trypanosoma cruzi [6]): 60%
9,Cc1ccc(CN2CCN(Cc3ccc(C)cc3)C2c2ccc(Cl)cc2)cc1,100,–
4.3,Clc1ccc(CN2CCN(Cc3ccc(Cl)cc3)C2c2ccco2)cc1,89.4,–
14.9,COc1ccc(CN2CCN(Cc3ccc(OC)cc3)C2c2ccc(Cl)cc2)cc1,100,–
14,COc1ccc(CN2CCN(Cc3ccc(OC)cc3)C2c2cccc(Cl)c2)cc1,95,–
23.5,Clc1ccc(C2N(Cc3ccccc3)CCN2Cc2ccccc2)cc1,60,–
16,COc1ccc(CN2CCN(Cc3ccc(OC)cc3)C2c2ccc(Cl)c(Cl)c2)cc1,91,–
25,Clc1ccc(C2N(Cc3ccc(Cl)c(Cl)c3)CCN2Cc2ccc(Cl)c(Cl)c2)cc1,50,–
1.1,COc1ccc(CN2CCN(Cc3ccc(OC)cc3)C2c2ccccc2)cc1,75.3,–
23,COc1ccc(CN2CCN(Cc3ccc(OC)cc3)C2c2cccc([N+](=O)[O-])c2)cc1,93,–
5,Clc1ccc(CN2CCN(Cc3ccc(Cl)cc3)C2c2ccccc2)cc1,94.5,–
25.3,COc1ccc(CN2CCN(Cc3ccc(OC)cc3)C2c2ccccc2Cl)cc1,49,–
14.5,O=[N+]([O-])c1ccc(C2N(Cc3ccc(Cl)cc3)CCN2Cc2ccc(Cl)cc2)cc1,100,–
4.3,Oc1ccccc1C1N(Cc2ccc(Cl)cc2)CCN1Cc1ccc(Cl)cc1,86.8,–
8.9,Clc1ccc(CN2CCN(Cc3ccc(Cl)cc3)C2c2ccc(Cl)cc2)cc1,100,–
13.4,Cc1ccc(CN2CCN(Cc3ccc(C)cc3)C2c2cccc(Cl)c2)cc1,99,–
10.3,Clc1ccc(CN2CCN(Cc3ccc(Cl)cc3)C2)cc1,100,–
10,COc1ccc(CN2CCN(Cc3ccc(OC)cc3)C2/C=C/c2ccccc2)cc1,98.6,–
11,Clc1ccc(CN2CCN(Cc3ccc(Cl)cc3)C2c2ccccc2Cl)cc1,100,–
